Test [1] deals with Mycobacterium tuberculosis. The experiment in a line: Antimycobacterial activity against isoniazid-resistant Mycobacterium tuberculosis H37Rv ATCC 35822 assessed as inhibition of bacterial growth by agar plate dilution method. Type of test: functional. An outline of the steps:
(§1)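 MIC determined by agar plate dilution method; isoniazid and rifampin run as references.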

The subject of test [2] is Mycobacterium tuberculosis. Nature of the test: Antimycobacterial activity against rifampicin-resistant Mycobacterium tuberculosis H37Rv ATCC 35838 assessed as inhibition of bacterial growth by agar plate dilution method. Type of test: functional. An outline of the steps: as §1

Converted amounts (≈) assume the structure as drawn.

One may read the MIC as the lowest concentration that inhibits growth of the organism.

Consider `NNC(=O)c1ccncc1` [ISONIAZID], for which the MIC in test [1] is greater than 8 µg/mL; in test [2], 0.25 µg/mL (≈ 1.82 µM).
The corresponding values for `CC(C)=CCC/C(C)=C/CC/C(C)=C/COc1ccc(C(=O)OCCCOc2cccc(Nc3nc4ccccc4c(=O)o3)c2)cc1` are 2.3 µg/mL (≈ 3.61 µM) and 1.8 µg/mL (≈ 2.83 µM).
In the case of `CO[C@H]1/C=C/O[C@@]2(C)Oc3c(C)c(O)c4c(O)c(c(/C=N/N5CCN(C)CC5)c(O)c4c3C2=O)NC(=O)/C(C)=C\C=C\[C@H](C)[C@H](O)[C@@H](C)[C@@H](O)[C@@H](C)[C@H](OC(C)=O)[C@@H]1C` [RIFAMPIN], the minimal inhibitory concentration (MIC) in test [1] is 0.03 µg/mL (≈ 0.0365 µM); in test [2] it was greater than 2 µg/mL.
The corresponding values for `CC(C)=CCC/C(C)=C/COc1ccc(C(=O)OCCCOc2cccc(Nc3nc4ccccc4c(=O)o3)c2)cc1` are 4.4 µg/mL (≈ 7.74 µM) and 2.6 µg/mL (≈ 4.57 µM).

These data come from ChEMBL document CHEMBL4706595, “1,3-Oxazine-2-one derived dual-targeted molecules against replicating and non-replicating forms of Mycobacterium tuberculosis” (Eur J Med Chem, 2020).
